M5 antag: antagonists of human muscarinic M5 receptor (CHRM5); inhibition, % at 3 µM; CHO-hM5 cells, Fluo-8 calcium fluorescence, ACh EC80; 360,000 compounds, 0.59% hits;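 active means inhibition above a per-plate cutoff, the mean of that plate's test compounds plus 3 SD, cut at about 27% in these data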
CHRM5 PAM: positive allosteric modulators of human muscarinic M5 receptor; P08912; CHO-K1 hM5, Fluo-8 calcium, ACh EC20 PAM; 0% = ACh EC20, 100% = ACh EC100; activation, % at 3 µM; 360,000 compounds, 0.3% hits; AID 624038;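 active means activation above the run cutoff, the mean activation of all test compounds plus 3 SD, cut at about 18% in these data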
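Assay system – human M5 receptor in CHO-K1 cells · Read-out – % activation, ACh-normalized · Technique – Fluo-8 calcium fluorescence · Dosing – single-point, 3 µM nominal · Incubation – Fluo-8 loading 80 min at 37 °C plus 30 min room temperature · Repeats – singlicate, one well per test compound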
CHRM1 antagonist: human CHRM1 antagonism; P11229; CHO-K1 hM1, Fluo-8 calcium fluorescence, ACh EC80 antagonist; inhibition, % at 3 µM; 360,000 compounds, 1.3% hits;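 active means percent inhibition above its own plate's cutoff, namely the mean of that plate's compound wells plus 3 SD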;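 further: peak over basal fluorescence ratio during 140 s after agonist addition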
Target sequence (P11229 whole entry, looked up): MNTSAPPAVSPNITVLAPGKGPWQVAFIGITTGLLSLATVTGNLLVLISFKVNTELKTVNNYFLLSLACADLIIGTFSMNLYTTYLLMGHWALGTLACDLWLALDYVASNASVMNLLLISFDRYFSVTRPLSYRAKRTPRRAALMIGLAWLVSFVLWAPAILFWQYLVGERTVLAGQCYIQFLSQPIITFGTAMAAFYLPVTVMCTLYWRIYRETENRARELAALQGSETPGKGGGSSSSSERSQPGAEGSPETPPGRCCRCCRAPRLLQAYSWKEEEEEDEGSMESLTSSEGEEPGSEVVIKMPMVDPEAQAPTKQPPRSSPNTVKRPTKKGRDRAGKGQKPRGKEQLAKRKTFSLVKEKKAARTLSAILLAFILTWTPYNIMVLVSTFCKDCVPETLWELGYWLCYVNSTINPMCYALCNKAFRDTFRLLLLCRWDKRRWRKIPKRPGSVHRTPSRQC
CHRM1 agonist: activates human CHRM1 receptor; 360,000 compounds, 0.33% hits; P11229; CHO-K1 hM1, Fluo-8 calcium fluorescence, agonist mode; 0% DMSO, 100% acetylcholine EC100; activation, % at 3 µM; AID 588814;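 active means activation above the run's mean compound activation plus 3 SD, cut at about 16% in these data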;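 further: peak over basal fluorescence ratio within a 140 s kinetic read after compound addition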
CHRM5 agonist: agonists of human muscarinic M5 receptor (CHRM5) | P08912 | CHO-K1 hM5 cells, Fluo-8 calcium fluorescence; 0% DMSO wells, 100% maximal acetylcholine response | activation, % at 3 µM | 360,000 compounds, 0.19% hits | AID 624037;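 active means activation above the run's mean over test compounds plus 3 SD, cut at about 23% in these data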;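 further: signal is peak over basal fluorescence ratio across the kinetic read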
CHRM1 PAM: potentiates human M1 receptor response to acetylcholine; P11229; CHO-K1 hM1, Fluo-8 calcium fluorescence, ACh EC20; 0% = ACh EC20, 100% = maximal ACh; activation, % at 3 µM; 360,000 compounds, 0.088% hits; AID 588819; in the data active means activation above about 19%, passing the limit was not always enough
Numbers stand for hits; . = inactive; / = no result shown. Sampled rows, rich in hits. Any-hit rate of the full collection: about 2%.

SMILES	M5 antag	CHRM5 PAM	CHRM1 antagonist	CHRM1 agonist	CHRM5 agonist	CHRM1 PAM
Cc1cc(C)c(OCC(=O)Nc2ccccc2N2CCCCC2)c(C)c1	.	.	.	.	.	.
O=C(CCCn1c(=O)c2cccn2c2cccnc21)N1CCN(c2ccccc2F)CC1	.	.	.	.	.	.
CCCC1CC(C)(C(=O)CSc2n[nH]c(-c3ccccc3)n2)OC1=O (centres undefined)	.	.	30	.	.	.
Cc1c(O)ccc(/C=N/Nc2nc(-c3cccnc3)nc3ccccc23)c1O	.	.	31.9	.	.	.
Cc1cccc(S(=O)(=O)N2C[C@@H](O)COC[C@@H]3O[C@H](CC(=O)NCCCN4CCOCC4)CC[C@H]32)c1	.	.	/	/	.	/
CC(=O)c1ccc(OCC(=O)NCCC2=CCCCC2)cc1	.	.	.	.	.	24
O=C(NCCN1CCN(Cc2ccccc2)CC1)c1ccc(CS(=O)(=O)c2c(Cl)cccc2Cl)o1	.	.	.	.	.	.
CC(=O)c1nn(-c2cccc(Br)c2)cc1C(=O)c1ccc2ccccc2c1	.	.	34.7	.	.	.
CC(C)(C)NC(=O)C(c1ccc(C#N)cc1)n1c(=O)c(-c2ccco2)nc2ccccc21 (centres undefined)	.	.	/	/	.	/
CCN(CC)C(=O)CSc1nc2ccccc2c(=O)n1CC	.	.	.	.	.	.
COC(=O)c1cc([N+](=O)[O-])c(C)c(C)n1	.	.	.	.	.	.
CCCCCCCCN1C(=O)[C@H](CC(=O)N2CCCCC2)C[C@@]2(C(=O)OC)CC(C)(C)CC=C12	.	.	/	/	.	/
CC(C)(C)C(=O)OCc1nc(-c2ccc(C(F)(F)F)cc2)cs1	.	18.5	.	.	.	.
Cc1nc2scc(C)n2c(=O)c1S(=O)(=O)NCCc1ccc(Cl)cc1	.	.	.	.	.	.
O=C(COc1ccc(Cl)cc1Cl)NC(=S)Nc1ccc(CN2CCOCC2)cc1	.	.	37.5	.	.	.
O=C(O)CCCC(=O)Nc1nc(-c2ccc(F)cc2)cs1	.	.	.	.	.	.
O=C(COc1ccccc1Cl)NC(=S)Nc1ccc(CN2CCOCC2)cc1	.	.	.	.	.	.
COCCN1C(=O)CCC1(C)c1nnnn1-c1ccc2c(c1)OCCO2 (centres undefined)	.	.	/	/	.	/
Cc1ccccc1CN1CCC(n2nccc2NC(=O)c2cccnc2)CC1	.	.	.	.	.	.
C[C@H](O)[C@@H]1C(=O)N2CCc3c([nH]c4ccccc34)[C@@H]2C[C@@H]1N(C)C(=O)c1ccco1	.	.	.	.	.	.
Cc1ccccc1-c1nnc(SC(C)C(=O)NC2CCCC2)o1 (centres undefined)	.	.	.	.	.	.
Cc1ccc(NC(=S)c2nc3ccccc3[nH]2)cc1	46.8	.	.	.	.	.
COc1ccc(OC)c(CN2CCN(C(=O)c3ccc(C)c(S(=O)(=O)Nc4ccccc4OC)c3)CC2)c1	.	.	.	.	.	.
COc1cc2c(cc1OC)CN(CCC(C)c1ccc(Cl)cc1)CC2 (centres undefined)	.	.	43.0	.	.	.
CCOc1cccc(CN2CCC(Oc3ccc(C(=O)NCc4ccccn4)cc3)CC2)c1	.	.	77.1	.	.	.
SMILES	M5 antag	CHRM5 PAM	CHRM1 antagonist	CHRM1 agonist	CHRM5 agonist	CHRM1 PAM
CC1(C(=O)NS(=O)(=O)C2CC2)CCN(C(=O)c2cc(F)cc(F)c2)C1 (centres undefined)	.	.	.	.	.	.
COC(=O)c1cc(S(=O)(=O)N2CCN(c3cccc(C)c3C)CC2)c[nH]1	.	.	34	.	.	.
Cc1ccc(/C=N/n2c(C)nc3ccccc3c2=O)o1	.	.	.	.	.	.
C/C(=N\n1c(C)nc2ccccc2c1=O)c1ccc(C)o1	.	.	.	.	.	28
O=C(NC(=S)NNC(=O)c1ccccc1O)c1ccc(F)cc1	.	.	.	33	.	.
COc1cc(CN2C[C@@H](CO)O[C@@H](n3cnc4c(NCCN(C)C)ncnc43)C2)cc(OC)c1OC	.	.	.	.	.	.
COc1cccc(NC(=O)c2ccccc2Oc2ccccc2)c1	.	.	.	.	.	.
Cc1cccc(C)c1NC(=O)C(c1ccnc2ccccc12)N1CCN(C)CC1 (centres undefined)	.	.	/	/	.	/
CCCC(=O)N1CCN(c2ccc(NC(=O)c3cc4ccccc4o3)cc2Cl)CC1	.	.	55.5	.	.	.
Cc1cc(C)cc(C(O)c2ncc(-c3cccc(C(F)(F)F)c3)[nH]2)c1 (centres undefined)	.	.	.	.	.	.
COc1ccc(Cc2n[nH]c(=S)n2NC(=O)Nc2ccc(Cl)c(Cl)c2)cc1	30	.	.	.	.	.
CCc1ccc2oc(-c3ccc(OC)cc3)cc(=Nc3c(C)n(C)n(-c4ccccc4)c3=O)c2c1	.	.	47	.	.	.
O=C(Nc1ccc(N2CCN(c3ncccc3C(F)(F)F)CC2)nc1)c1cccs1	.	.	46	.	.	.
CCn1cc(/C=N/NS(=O)(=O)c2ccc(OC)cc2)c(C)n1	.	.	.	21	.	.
CN(C)Cc1cc(C(F)(F)F)ccc1C(O)(c1ccccc1)c1ccccc1	75	.	101	.	.	.
Cc1cc(C)c2nc(N3CCC(C(=O)NCCCN4CCCCC4)CC3)sc2c1	.	.	76	.	.	.
Cc1cc(C)cc(NC(=O)c2ccc(CSc3nnnn3C)cc2)c1	.	.	28	.	.	.
CCOC(=O)C1CCCN(CCC(=O)Nc2cc(OC)ccc2OC)C1 (centres undefined)	.	.	.	16.3	.	.
COc1ccccc1N1CCN(CC(=O)Nc2ccccc2C(=O)NC(C)c2ccccc2)CC1 (centres undefined)	.	.	35	.	.	.
COC(=O)c1ccc(C23CC4(C2)[C@H](CN(C)[C@@H]4c2ccccc2)C3c2ccc(Cl)nc2)cc1 (some centres undefined)	.	.	70	.	.	.
CN1OC[C@@H]2CN(S(=O)(=O)c3cccc4ccccc34)[C@H](c3ccc(-c4ccccc4)cc3)C[C@@H]21	.	.	.	.	.	25.0
CC1(C)Cc2cccc(OCC(=O)NCc3ccccc3F)c2O1	.	.	29	.	.	.
CCCc1nc2c(C)cc(Br)cn2c1Cc1cccc(F)c1	.	.	.	.	.	.

Screening results as filed in PubChem BioAssay.
